Bioassay records as filed in PubChem.
Rows were chosen to be rich in hits. Some 2.6% of all compounds tested hit in one or more screens of this group.
DENV2 CPE: inhibitors of DENV2 cytopathic effect, primary screen, cell-based, plate reader, single concentration | DENV2-infected cells, cytopathic effect rescue | CPE inhibition, % at 9.99 µM | actives 1.7% (n = 350,000) | AID 651640, 2012; in the data active = CPE inhibition above about 20%, passing the limit was not always enough; tested in BHK-21 cells
INS-1E GSIS act: GLuc luminescence reporter in INS-1E cells, primary screen for activators of glucose-dependent secretion of insulin; INS-1E GLuc reporter insulin secretion, 2-3 h; activation, % at 16.6 µM; actives 0.61% (n = 370,000); AID 743287, 2014;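 active = lowest replicate activation of at least 40%, so every replicate reaches that level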
CFTR F508del cor: F508del CFTR correction, initial screen, CFBE line, single point | CFBE cells, YFP halide quenching; stimulated with forskolin plus potentiator P3; % fluorescence drop versus neutral controls | AID 720511, 2013 | actives 0.36% (n = 350,000) | activity (quench increase), % at 7.58 µM;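 active = mean added fluorescence quench of at least 8% versus neutral control, with both replicates also reaching 8%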;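 note: cells transiently co-express mutant CFTR-F508del with the halide-sensitive YFP; corrector assay measuring rescue of mutant channel to the surface after 24 h compound exposure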
E-selectin induc: E-selectin induction in HUVECs, primary screen, imaging, HUVEC, immunofluorescence imaging, single point | P16581 | actives 0.37% (n = 260,000) | activation, % at 7.58 µM | normalized: neutral wells 0, TNF-alpha wells 100;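 active = mean E-selectin-positive cell signal at least 10% of the positive control, reached in at least 60% of replicates, without over 20% cell loss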
Target sequence (P16581 whole entry, looked up): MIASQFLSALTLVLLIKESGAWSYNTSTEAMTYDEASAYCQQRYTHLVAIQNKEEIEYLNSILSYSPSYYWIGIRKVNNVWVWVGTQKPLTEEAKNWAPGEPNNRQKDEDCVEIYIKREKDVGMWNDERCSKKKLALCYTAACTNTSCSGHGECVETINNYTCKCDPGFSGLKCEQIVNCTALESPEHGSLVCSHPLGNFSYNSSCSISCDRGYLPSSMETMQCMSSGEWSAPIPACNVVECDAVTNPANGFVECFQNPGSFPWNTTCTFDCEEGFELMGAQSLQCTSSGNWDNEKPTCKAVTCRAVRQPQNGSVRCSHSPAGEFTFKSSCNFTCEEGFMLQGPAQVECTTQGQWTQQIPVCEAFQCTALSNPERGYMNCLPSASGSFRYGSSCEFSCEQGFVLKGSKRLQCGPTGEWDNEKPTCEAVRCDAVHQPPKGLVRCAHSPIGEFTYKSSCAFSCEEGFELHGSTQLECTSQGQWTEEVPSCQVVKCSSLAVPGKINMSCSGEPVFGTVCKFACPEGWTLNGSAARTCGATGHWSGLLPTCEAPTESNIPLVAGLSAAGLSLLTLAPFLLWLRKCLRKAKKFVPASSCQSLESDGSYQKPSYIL
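Assay system: HUVEC primary endothelial cells. Input: 3,000 HUVEC seeded per well. Doses: one compound dose added by pin transfer. Read-out basis: % PE-positive cells. Benchmarks: TNF-alpha high, DMSO low. Detection: immunofluorescence imaging. Buffer or medium: EGM-2, gelatin.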
miR-122 sensor: miR-122 Renilla sensor signal increase in Huh7, primary screen, miR-122 inhibitor project, cell-based, single point, plate reader | Huh7 miR-122 Renilla luciferase sensor, 48 h; neutral wells = 0, positive control = 100 | activation (reporter increase), % at 12.5 µM | actives 0.3% (n = 340,000) | AID 602342, 2012;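 active = mean replicate activation score at least 90 and every replicate individually at or above 90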;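 note: higher luciferase means less miR-122 activity so hits act as miR-122 inhibitors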
ERAP1 HTS inh: human ERAP1 aminopeptidase inhibitors, primary screen, biochemical, single point, plate reader. Endoplasmic reticulum aminopeptidase 1 (Homo sapiens), Q9NZ08. recombinant ERAP1, Leu-AMC fluorescence, 60 min. inhibition, % at 10.7 µM. actives 0.15% (n = 340,000);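 active = mean replicate inhibition of at least 30%, or all replicates individually reaching that 30% level; inactive = mean below 30% and not every replicate reaching it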
A number is an active result; – = inactive; ? = inconclusive; · = no result shown.

SMILES | DENV2 CPE | INS-1E GSIS act | CFTR F508del cor | E-selectin induc | miR-122 sensor | ERAP1 HTS inh
COc1ccccc1-c1ccc2c(c1)[C@@H]1[C@@H](CCN1S(=O)(=O)c1cn(C)cn1)[C@@H](CO)N2 | – | – | – | – | – | –
COc1ccc(NC(=O)Nc2ccc3c(c2)[C@H]2C[C@H](CC(=O)NCc4ccccc4F)O[C@H](CO)[C@H]2O3)cc1 | – | – | – | – | – | –
C[C@H](CO)N1C[C@H](C)[C@H](CN(C)Cc2ccccc2)Oc2c(NC(=O)C3CCCCC3)cccc2C1=O | – | – | – | – | – | –
O=C(Nc1cccc(F)c1)N1CC(=O)N2[C@H](CO)[C@H](c3ccc(-c4ccccc4)cc3)[C@H]2C1 | – | – | – | – | · | –
COc1ccc(NC(=O)N[C@@H]2CC[C@H](CCNC(=O)Nc3cc(F)ccc3F)O[C@@H]2CO)cc1 | – | – | – | – | · | –
CCCC#Cc1ccc2c(c1)O[C@@H](CN(C)S(=O)(=O)c1cccc(OC)c1)[C@@H](C)CN([C@@H](C)CO)S2(=O)=O | – | – | – | 98 | – | –
C[C@@H]1CN([C@@H](C)CO)S(=O)(=O)c2ccc(-c3ccccc3)cc2O[C@H]1CN(C)C(=O)c1ccc2c(c1)OCO2 | – | – | – | – | – | –
COc1ccc(S(=O)(=O)Nc2ccc3c(c2)C(=O)N([C@H](C)CO)C[C@@H](C)[C@@H](CN(C)C(=O)Nc2cccc4ccccc24)O3)cc1 | – | – | – | 75 | – | –
O=C(Nc1ccccc1)NC1CCCc2ccccc21 (stereo not drawn) | – | – | – | · | · | –
COc1ccc(CN2C[C@@H](C)[C@@H](OC)CN(C)C(=O)c3cc(NC(C)=O)ccc3OC[C@@H]2C)cc1 | – | – | – | – | – | –
CCNc1nc(NOC)nc(OCC#N)n1 | – | 47 | – | – | · | –
CN1[C@@H]2c3ccc(-c4ccncc4)c(=O)n3C[C@@H]2[C@@H](CO)[C@@H]1C(=O)NCCc1ccccc1 | – | – | – | – | – | –
O=C(NC1Cc2ccccc2C1)[C@H]1[C@H](CO)[C@H]2Cn3c(cccc3=O)[C@@H]1N2Cc1ccccc1F | – | – | – | – | – | ·
O=C(NCc1ccc2c(c1)OCO2)[C@@H]1[C@@H](CO)[C@@H]2Cn3c(cccc3=O)[C@H]1N2Cc1ccncc1 | – | – | – | – | – | –
COc1ccc(-c2ccc3c(c2)[C@@H]2[C@@H](CCN2C(=O)CN2CCOCC2)[C@H](CO)N3)cc1 | – | – | – | – | – | –
O=C1/C(=C/c2cccs2)SC(=S)N1c1cccc(O)c1 | – | – | – | 52 | – | –
Cn1ccc2c(-c3cccc(C=O)c3)cc3c(c21)C1CCC3O1 (stereo not drawn) | 50.3 | – | – | – | – | –
C[C@H](CO)N1C[C@H](C)[C@H](CN(C)Cc2ccc(Oc3ccccc3)cc2)Oc2ccc(NC(=O)CCCCCC(=O)Nc3ccccc3N)cc2CC1=O | – | – | – | 49.8 | – | –
O=C(C[C@H]1CC[C@@H]2NC[C@@H](O)COC[C@H]2O1)NCCc1ccccc1 | – | – | – | – | – | –
C[C@H]1CN([C@@H](C)CO)C(=O)Cc2cc(NC(=O)Cc3cn(C)c4ccccc34)ccc2O[C@H]1CN(C)C(=O)Nc1ccc(C(F)(F)F)cc1 | – | – | – | – | – | –
COc1ccc([C@H]2C(C(=O)O)=C[C@@H](C(C)(C)C)N2S(=O)(=O)c2ccccc2)cc1 | 82.9 | – | – | – | – | –
CNC[C@H]1Oc2ncc(-c3cccc(F)c3)cc2C(=O)N([C@@H](C)CO)C[C@H]1C | – | – | – | – | – | –
C=CCN1C(=O)/C(=C\C=C2\N(C)c3ccccc3C2(C)C)SC1=S | – | – | – | · | · | –
COc1ccc2c3c([nH]c2c1)[C@H](CO)N(Cc1ccccc1)CC31CN(S(C)(=O)=O)C1 | · | – | · | · | · | ·
CC1(C)C[C@H]2C3=CCC4[C@@]5(C)CC[C@H](O)[C@](C)(CO)C5CC[C@@]4(C)[C@]3(C)C[C@H]3O[C@@H]1[C@H](O)[C@]32CO (stereo partly drawn) | 41 | – | – | – | · | –
SMILES | DENV2 CPE | INS-1E GSIS act | CFTR F508del cor | E-selectin induc | miR-122 sensor | ERAP1 HTS inh
O=C(Nc1ccccc1)N1CCCCN2[C@H](CO)[C@H](c3ccc(Br)cc3)[C@H]2C1 | 32 | – | – | – | – | –
Cc1cccc(NC(=O)CNC(=O)COc2ccc(-c3ccc(C#N)cc3)cc2)c1C | · | 67 | · | – | · | ·
COc1ccc(C(=O)N/N=C/c2c(CO)cnc(C)c2O)cc1 | ? | – | – | · | · | 33
O=C(C[C@H]1CC[C@H]2[C@@H](COC[C@H](O)CN2S(=O)(=O)c2ccc(F)cc2)O1)NCC1CCCCC1 | ? | – | – | – | – | –
CO[C@H]1CN(C)C(=O)c2cc(NC(=O)Nc3cccc(F)c3)ccc2OC[C@@H](C)NC[C@@H]1C | – | – | – | – | – | –
Nc1cc(N)nc(SCc2ccccc2Cl)n1 | ? | – | – | – | – | –
O=C(NCC[C@@H]1CC[C@@H](NC(=O)c2ccc3c(c2)OCO3)[C@@H](CO)O1)Nc1cc(F)ccc1F | ? | – | – | – | – | –
COc1cc(C#CC#CCN2CCCCC2)ccc1O | · | 44 | · | · | – | ·
Cc1[nH]c(C)c(S(=O)(=O)Nc2ccccc2Cl)c1C(=O)N1CCCC1 | – | – | – | · | – | –
C[C@@H]1CN([C@@H](C)CO)C(=O)c2cccc(NS(=O)(=O)c3cccs3)c2O[C@@H]1CN(C)C(=O)Nc1cccc2ccccc12 | 43 | – | – | – | – | –
CCCNC(=O)C[C@H]1CC[C@H]2[C@@H](COC[C@@H](O)CN2S(=O)(=O)c2ccccc2F)O1 | – | – | – | – | – | –
COCCNC(=O)C[C@@H]1C[C@H]2c3cc(NC(=O)C4CCOCC4)ccc3O[C@H]2[C@H](CO)O1 | 24 | – | – | – | – | –
CN(Cc1ccccc1)S(=O)(=O)c1ccc(NC(=S)NC(=O)C2CCCCC2)cc1 | · | – | – | · | 125 | –
Cc1cccc(Nc2nc(N)nc(-c3oc4ccccc4c3C)n2)c1 | – | – | 12.3 | · | – | ·
CCOC(=O)c1nc(SC)n(C)c1C(=O)OCC | – | 54 | – | – | · | –
